Bioassay records deposited in PubChem by several laboratories.
In the library only some 1.5% were active in any assay of this set; here they are far more common.
Myeloid diff 2 = compounds promoting myeloid differentiation; actives 1% (n = 360,000); calls only at 10 µM; AID 624256; ER-HoxA9 myeloid progenitors, lysozyme-GFP differentiation, flow cytometry;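 active = normalized GFP-positive differentiation at or above the plate's own cutoff, the solvent-only control mean plus 3 SD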;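 note: cells exposed to compound for four days before flow analysis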
VLA-4 inh = inhibition in a human VLA-4 binding assay; VLA-4 expressing cells, ligand binding flow cytometry; inhibition, % (about 7 µM as worked out from the volumes in the protocol); actives 0.2% (n = 330,000); in the data active = inhibition above about 50%
SENP1 inh = SENP1 (human) catalytic domain inhibition. recombinant SENP1 catalytic domain, CyPet-SUMO1-YPet FRET cleavage. inhibition, % at 10 µM. actives 0.21% (n = 360,000);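 active = inhibition at least 30% at 10 µM, raw YFP signal under a set limit, fluorescence ratio 0.5 to 1.5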
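Assay system: hSENP1 catalytic domain, recombinant. Amount: SENP1 enzyme, 20 pM final. Schedule: 50 min reaction, RT, dark. Technique: FRET, CFP and YFP emission. Control set: no-enzyme wells low, DMSO-plus-enzyme wells high control.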
Platelet DG rel = modulates dense granule release in human platelets; human platelet-rich plasma, SFLLRN dense granule ATP release, luminescence; actives 0.22% (n = 300,000); inhibition, %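 (compounds screened at 7.5 µM in platelet-rich plasma)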; AID 1663;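 active = mean replicate score, as percent of positive control, at or above 50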
Myeloid diff CP1 = myeloid differentiation induction; ER-HoxA9 myeloid progenitors, GFP/Mac1 double-positive flow; shares compounds with Myeloid diff 2; actives 2% (n = 2,300); calls only;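 active = share of green or green-and-red cells above 9 and 9% in run 1 or 4 and 3% in run 2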
GFP autofluor = counter-screen for myeloid differentiation promoters: compound fluorescence. shares compounds with Myeloid diff 2. ER-HoxA9 myeloid progenitors, no estrogen, GFP autofluorescence flow cytometry; vehicle wells 0%, positive control 100%. fluorescence response, % (test concentration not listed). actives 7.4% (n = 2,300). AID 651707;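 active = over 5% cells positive for green fluorescent reporter, or over 2% positive for both it and APC stain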
Calls only.

What do the screens show for `C=C(C)COc1ccc2c(C)c(CC(=O)OC)c(=O)oc2c1C`?
Myeloid diff 2: inactive; VLA-4 inh: inactive; SENP1 inh: inactive; Myeloid diff CP1: inactive; GFP autofluor: inactive

What do the screens show for `Cc1ccc(OCC(=O)NCCCNC(=O)c2ccncc2)cc1C`?
Myeloid diff 2: inactive; VLA-4 inh: inactive; SENP1 inh: inactive; Platelet DG rel: inactive

What do the screens show for `COc1cc2cc(C#N)c(SCC(=O)N3CCOCC3)nc2cc1OC`?
Myeloid diff 2: inactive; VLA-4 inh: inactive; SENP1 inh: inactive; Platelet DG rel: inactive

What do the screens show for `CCN(CC)C(=O)CSc1nnc([C@@H](NC(=O)OC(C)(C)C)C(C)C)o1`?
Myeloid diff 2: inactive; VLA-4 inh: inactive; SENP1 inh: inactive; Platelet DG rel: inactive; Myeloid diff CP1: inactive; GFP autofluor: inactive

What do the screens show for `CCN(CC)S(=O)(=O)c1cc(NC(=O)C2CCN(c3ncnc4sc(C)c(C)c34)CC2)ccc1Cl`?
Myeloid diff 2: active; VLA-4 inh: inactive; SENP1 inh: inactive; Platelet DG rel: inactive; Myeloid diff CP1: inactive; GFP autofluor: inactive

How did CCCCn1c(SCC(=O)c2ccc(O)cc2O)nc2cc(S(N)(=O)=O)ccc21 do in these assays?
Myeloid diff 2: inactive; VLA-4 inh: inactive; SENP1 inh: inactive; Platelet DG rel: inactive

Results for Cc1ccc(NC2=NCCCCC2)cc1 ?
Myeloid diff 2: inactive; VLA-4 inh: inactive; SENP1 inh: inactive; Platelet DG rel: inactive

What do the screens show for `COc1cccc2cc(C(=O)NC(C)c3ccccc3)c(=O)oc12` (stereo not given)?
Myeloid diff 2: inactive; VLA-4 inh: inactive; SENP1 inh: inactive; Platelet DG rel: inactive

How did COc1cc(C)c(CN2CCCCC2CO)cc1C (stereo not given) do in these assays?
Myeloid diff 2: active; VLA-4 inh: inactive; SENP1 inh: inactive; Platelet DG rel: inactive; Myeloid diff CP1: inactive; GFP autofluor: inactive

What do the screens show for `CC(=O)Oc1c(-c2ccc(Br)o2)oc2ccccc2c1=O`?
Myeloid diff 2: inactive; VLA-4 inh: inactive; SENP1 inh: inactive; Platelet DG rel: inactive; Myeloid diff CP1: inactive; GFP autofluor: inactive

Results for COC(=O)Cn1c2ccc(OC)cc2c2nc3ccccc3nc21 ?
Myeloid diff 2: inactive; VLA-4 inh: inactive; SENP1 inh: inactive; Platelet DG rel: inactive

How did C[C@H](NC(=O)c1nc[nH]c1C(=O)N[C@@H](Cc1ccccc1)C(=O)OC(C)(C)C)C(=O)OCc1ccccc1 do in these assays?
Myeloid diff 2: inactive; VLA-4 inh: inactive; SENP1 inh: inactive; Platelet DG rel: inactive

How did O=C(CN1C(=O)S/C(=C\c2ccc(O)cc2)C1=O)c1ccccc1 do in these assays?
Myeloid diff 2: inactive; VLA-4 inh: inactive; SENP1 inh: inactive; Platelet DG rel: inactive; Myeloid diff CP1: inactive; GFP autofluor: inactive

What do the screens show for `NC(=O)N/N=C/c1c(O)ccc2oc3c(c12)CCCC3`?
Myeloid diff 2: inactive; VLA-4 inh: inactive; SENP1 inh: inactive; Platelet DG rel: inactive

How did CCN1C(=O)[C@H]2[C@@H](c3ccc(C(F)(F)F)cc3)N[C@]3(CCCN(CC4CCCCC4)C3=O)[C@H]2C1=O do in these assays?
Myeloid diff 2: active; SENP1 inh: inactive; Myeloid diff CP1: inactive; GFP autofluor: inactive

What do the screens show for `Cc1ccc([C@H]2C[C@H](n3cc(C4CC4)nn3)[C@@H](O)CN2Cc2cccs2)cc1`?
Myeloid diff 2: inactive; SENP1 inh: inactive; Myeloid diff CP1: inactive; GFP autofluor: inactive

How did COc1ccc(Cn2c(C3CC3)nc3ccc(NC(C)=O)cc3c2=O)cc1 do in these assays?
Myeloid diff 2: active; VLA-4 inh: inactive; SENP1 inh: inactive; Platelet DG rel: inactive; Myeloid diff CP1: inactive; GFP autofluor: inactive

How did C/C(=N/N=C(\C)c1ccccc1O)c1ccccc1O do in these assays?
Myeloid diff 2: inactive; VLA-4 inh: inactive; SENP1 inh: inactive; Platelet DG rel: inactive

How did O=[N+]([O-])c1cccc(/C=C/c2ccc3cccc(O)c3n2)c1 do in these assays?
Myeloid diff 2: inactive; VLA-4 inh: inactive; SENP1 inh: inactive; Platelet DG rel: inactive

Results for C/C(=N\NC(=O)CNc1ccc(F)cc1)c1cc2ccccc2o1 ?
Myeloid diff 2: active; VLA-4 inh: inactive; SENP1 inh: inactive; Platelet DG rel: inactive; Myeloid diff CP1: inactive; GFP autofluor: inactive

How did CCn1c(COc2ccccc2)nnc1SCC(=O)C(C)(C)C do in these assays?
Myeloid diff 2: active; VLA-4 inh: inactive; SENP1 inh: inactive; Platelet DG rel: inactive; Myeloid diff CP1: inactive; GFP autofluor: inactive
